Screening data: PubChem, several laboratories
Only some compounds are listed: those with a hit (about 2.6% of all), similar ones and a draw of the others.
PRMT1 FP inh: inhibitors of human PRMT1; inhibition, % at 2.79 µM; AID 652257; recombinant PRMT1, activity-based probe fluorescence polarization; 370,000 compounds, 1.3% hits; Q99873;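 active means inhibition above about 21% made by adding two undisclosed values, limit read from the data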
Target sequence (Q99873 whole entry, looked up): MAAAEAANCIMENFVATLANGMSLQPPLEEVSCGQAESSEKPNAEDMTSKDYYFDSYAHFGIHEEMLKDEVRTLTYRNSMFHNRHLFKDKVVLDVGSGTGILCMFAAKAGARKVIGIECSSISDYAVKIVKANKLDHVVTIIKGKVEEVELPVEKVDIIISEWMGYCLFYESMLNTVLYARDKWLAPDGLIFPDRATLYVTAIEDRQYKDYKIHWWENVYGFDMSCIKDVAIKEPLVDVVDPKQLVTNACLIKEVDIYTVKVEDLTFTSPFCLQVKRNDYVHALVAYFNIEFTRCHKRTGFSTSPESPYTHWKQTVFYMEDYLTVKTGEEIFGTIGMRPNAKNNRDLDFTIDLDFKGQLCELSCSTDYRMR
GSTO1 counter: counter-screen for RBBP9 inhibitors: inhibitors of human GSTO1 | inhibition, % at 5.96 µM | 300,000 compounds, 1.1% hits | recombinant GSTO1, activity-based probe fluorescence polarization | P78417 | AID 1974;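 active means inhibition above the campaign mean inhibition plus 3 SD, cut at about 35% in these data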;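 further: 0% = GSTO1-1 with DMSO and 100% = wells lacking GSTO1-1 enzyme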
Target sequence (P78417 whole entry, looked up): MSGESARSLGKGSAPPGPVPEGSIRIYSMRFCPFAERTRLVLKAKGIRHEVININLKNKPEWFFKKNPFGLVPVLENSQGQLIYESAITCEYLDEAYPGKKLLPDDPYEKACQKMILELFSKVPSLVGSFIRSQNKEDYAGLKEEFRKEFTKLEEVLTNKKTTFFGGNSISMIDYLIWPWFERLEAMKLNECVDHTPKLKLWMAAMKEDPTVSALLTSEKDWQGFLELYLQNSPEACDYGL
TDP2 inh: blocks human TDP2 phosphodiesterase activity; recombinant TDP2, T5PNP hydrolysis, p-nitrophenol absorbance 415 nm; O95551; 370,000 compounds, 0.34% hits; inhibition, % at 12.8 µM; AID 720702;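 active means inhibition above the mean of all tested compounds plus 3 SD, set per campaign, cut at about 25% in these data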;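 further: 0% = DMSO with enzyme and 100% = buffer with substrate but no TDP2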
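System: recombinant human TDP2 / Amount: 120 nM TDP2 per well / Also added: 5 mM T5PNP chromogenic substrate / Doses: 12.8 µM single point, 1% DMSO / Incubation: 2 h at 37 °C / Detection: p-Nitrophenol epi absorbance / Evaluation: % inhibition relative to enzyme-containing and enzyme-free wells / Repeats: singlicate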
PAD4 inh: inhibitors of human PAD4; Q9UM07; recombinant PAD4, RCA probe fluorescence polarization; inhibition, % at 6.36 µM; 330,000 compounds, 0.41% hits;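 active means percent inhibition above a cutoff equal to the mean of all tested compounds plus 3 SD, cut at about 15% in these data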;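 further: 0% = PAD4 with RCA probe and DMSO and 100% = probe without PAD4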
Apaf-1 inh: inhibitors of human Apaf-1 apoptosome; 330,000 compounds, 0.71% hits; reconstituted apoptosome caspase-3 activity, DEVD-Rh110 fluorescence; inhibition, % at 20 µM; O14727; active means inhibition of at least 40% at 20 µM;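 further: plate controls were DMSO wells for no effect and DEVD-CHO caspase inhibitor wells for full effect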
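detection = Rh110 fluorescence intensity | test system = biochemical Apaf-1 apoptosome reconstitution | also added = cytochrome c and DEVD-Rh110 substrate | schedule = 30 min plus 50 min, RT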
Apaf-1 inh conf: Apaf-1 inhibition, single-dose confirmed | shares compounds with Apaf-1 inh | reconstituted apoptosome, caspase-3 DEVD-Rh110 fluorescence | inhibition, % at 20 µM | 1,800 compounds, 25% hits;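 active means mean inhibition of at least 40% at 20 µM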;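 further: plate controls were DMSO wells for no effect and DEVD-CHO caspase inhibitor control wells for full effect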
Rh110 interf inh: interferes with Rh110 fluorescence, flagging false Apaf-1 inhibitors | Rh110 fluorescence interference, quenched caspase reaction | shares compounds with Apaf-1 inh | activation (fluorescence interference), % at 20 µM | 1,800 tested, under 10 active;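 active means signal rise of 40% or more at 20 µM, treated as a fluorescence artifact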
Fluor interf inh: Apaf-1 inhibitor counter-screen fluorescence artifact. shares compounds with Apaf-1 inh. fluorescence interference counterscreen, Apaf-1 assay format. IC50, µM. 460 tested, under 10 active. AID 588538; call rule not given here
* hit, by the source's call; / = no result shown.

SMILES | PRMT1 FP inh | GSTO1 counter | TDP2 inh | PAD4 inh | Apaf-1 inh | Apaf-1 inh conf | Rh110 interf inh | others
CN(CC(=O)Nc1c(Cl)cccc1Cl)C(=O)CCC(=O)c1ccccc1 | -3 | / | -9 | / | 6 | / | /
CN1CCCC1CCNc1ccc2sc3ccccc3c(=O)c2c1 (centres undefined) | 2 | 15 | 8 | -2 | 44* | 20 | 6
CCCN(CC(=O)Nc1ccccc1OC)C(=O)CSc1ccc(Br)cc1C | -2 | / | 6 | -6 | 57* | 40* | 4 | Fluor interf inh=>100
CC(=O)Nc1cc(-c2ccccc2)cn2c(-c3cccc(C(C)=O)c3)cnc12 | 0 | / | 7 | / | / | / | /
C#CCOCCOCCOCCNc1nc(N2CCN(C(=O)CCCCCCCCCCNC(=O)[C@H](CCCCN)n3cc(CCO)nn3)CC2)nc(N2CCN(C(=O)CCCCCCCCCCNC(=O)[C@H](CCCCN)n3cc(CCCC(=O)O)nn3)CC2)n1 | 3 | 4 | 5 | 1 | 59* | 34 | 9
Oc1cccc(/C=N/N2CCCCC2)c1O | 7 | 27 | 5 | 1 | 8 | / | /
COC(=O)c1cccc(C23CC4(C2)[C@H](CN(CC2CCCCC2)[C@@H]4c2ccccc2)C3c2ccccc2)c1 (some centres undefined) | -3 | 11 | -3 | 2 | 40* | 18 | 6
O=C(c1ccco1)N1CCN(Cc2cc(=O)c(OCc3ccc(F)cc3)co2)CC1 | 0 | 6 | -11 | 1 | 8 | / | /
CC(=O)Nc1ccc2c(c1)N(C(=O)CN(C)C)c1ccccc1CC2 | 9 | 8 | 0 | -3 | 43* | 22 | 6
COc1ccccc1-n1c(N)c(C(=O)NCC2CCCO2)c2nc3ccccc3nc21 (centres undefined) | -3 | 15 | 4 | -12 | 69* | 15 | 7
CCCCS(=O)(=O)N1CCN(S(=O)(=O)c2cccs2)CC1 | -2 | 0 | 10 | 1 | -5 | / | /
C#CCOCCOCCOCCNc1nc(N2CCN(C(=O)CCCCCCCCCCNC(=O)[C@H](CCCCN)n3cc(C)nn3)CC2)nc(N2CCN(C(=O)CCCCCCCCCCNC(=O)[C@H](CCCN=C(N)N)n3cc(C[C@@H](C)CC)nn3)CC2)n1 | / | -5 | / | -10 | 75* | 57* | 4 | Fluor interf inh=>100
O=C(COc1ccc(Br)cc1)Nc1ccc(S(=O)(=O)Nc2ccccn2)cc1 | -1 | 2 | -6 | -2 | 14 | / | /
CCN1CCN(c2ccc(NC(=O)c3cc4ccccc4cc3OC)cc2C)CC1 | 1 | / | -16 | -3 | 51* | 17 | 10
CN1CCN2c3ccccc3CC(C#N)(C#N)C2C1 (centres undefined) | 1 | / | 3 | / | / | / | /
CCCCCCCCCCCCN1[C@@H](CC(=O)O)c2cc(C(F)(F)F)ccc2S1(=O)=O | 3 | 4 | -12 | 8 | 41* | 26 | 8
S=C(Nc1cccnc1)Nc1cccc2cnccc12 | 5 | 16 | 10 | -6 | 86* | 16 | 1
Cc1ccc(Nc2nc(-c3ccccc3)c(CC(=O)O)s2)cc1 | -3 | -5 | 4 | -6 | 12 | / | /
CC(C)(C)c1ccc(-c2nn(CCC#N)cc2/C=N/O)cc1 | -2 | 4 | -10 | -2 | 50* | 39 | 7
CC[C@H](CCCc1ccc(F)cc1)CN(Cc1ccc(OC)cc1)S(=O)(=O)c1ccc(C)cc1 | 0 | / | 0 | / | / | / | /
Cc1ccc(-c2nn3c(C)nnc3c3ccccc23)cc1S(=O)(=O)NCc1ccco1 | -2 | -6 | 0 | 0 | 44* | 61* | 5 | Fluor interf inh=>100
COc1ccc(-c2cnc3c(NC(C)=O)cc(-c4ccc(C(=O)N5CCOCC5)cc4)cn23)cc1OC | 0 | / | 3 | / | / | / | /
CN(C)CCN(C(=O)c1cccc2ccccc12)c1nc2cc3c(cc2s1)OCO3 | 0 | -12 | -5 | 3 | 52* | 25 | 6
Cc1ccc(C(=O)C2CCN(CC(=O)NCc3cccs3)CC2)cc1 | 2 | / | -1 | / | / | / | /
O=C(Nc1ccncc1)c1cc(-c2cccc(Br)c2)nc2ccccc12 | -1 | -17 | -10 | 0 | 47* | 19 | 8
S=c1[nH]nc(COc2ccccc2)n1/N=C/c1ccc(Cl)cc1 | 7 | / | 5 | / | 6 | / | /
Cc1cc(C(C)(C)CC(C)(C)C)ccc1OCCOCC[N+](C)(C)Cc1ccccc1 | 0 | 6 | -14 | 3 | 86* | 59* | 15 | Fluor interf inh=>100
COc1ccc(-n2nc(C(=O)NCC(=O)NC3CCCC(C)C3C)c3ccccc3c2=O)c(OC)c1 (centres undefined) | -2 | 2 | -12 | -2 | 55* | 62* | 3 | Fluor interf inh=>100
S=C(NCc1ccc2c(c1)OCO2)Nc1ccc2nsnc2c1 | 3 | 10 | 11 | -13 | 62* | 8 | 2
CCn1c(=O)c2cc(C(=O)N(C)c3cc(C)ccc3OC)sc2c2ccccc21 | 0 | -11 | -11 | -1 | 53* | 26 | 7
